Assays:
[1] = tested on: Human immunodeficiency virus 1; assay: Antiviral activity against HIV1 3B infected in human MT-2 cells assessed as inhibition of viral-mediated cell death after 5 days by MTT assay; assay type: functional, organism-based; settings: Human immunodeficiency virus 1, 3B, MT2, 120 h
Outline: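 MT-2 cells at 1 × 10^5 cells/mL infected with wild-type HIV-IIIB at MOI 0.1, cultured 5 days in RPMI 1640 with 10% dFBS and kanamycin across varying compound concentrations in triplicate. MTT added for 5 h, cells lysed with acidified isopropanol, absorbance read at 595 nm. Triplicate averages plotted as dose-response curves; EC50 is the concentration inhibiting viral-mediated cell death by 50%.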

MT2 = assay: Cytotoxicity against human MT2 cells after 5 days by MTT assay; assay type: cell-based; settings: mt2, 120 h
Outline: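 Mock-infected MT-2 cells (1 × 10^5 cells/mL) grown 5 days in RPMI 1640 with 10% dFBS and kanamycin at varying compound concentrations, in triplicate. Viability read by MTT (5 h), then acidified isopropanol lysis and absorbance at 595 nm. Triplicate averages plotted against concentration; CC50 is the concentration reducing viable cells by 50%.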

[2] = biological target: Human immunodeficiency virus type 1 reverse transcriptase (Human immunodeficiency virus 1, UniProt Q72547); assay: Inhibition of HIV1 reverse transcriptase-mediated thymidine incorporation into D23/D36 primer-template preincubated for 15 mins by polyacrylamide gel-electrophoresis
Outline: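 RT at 6 nM active sites (from pre-steady-state active-site titration) pre-incubated ≥15 min with 1 μM 5′-radiolabelled D23/D36 primer/template, then ≥15 min on ice with inhibitor (DMSO held constant, <2%; DMSO-only control). Reaction started with 5 μM dTTP plus 10 mM MgCl2 (final concentrations), 15 min at 37 °C, quenched with 0.3 M EDTA. Products resolved on 20% denaturing PAGE. IC50 taken from a hyperbolic fit of product versus inhibitor concentration.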

Structure (SMILES)	EC50 [1] [nM]	CC50 (MT2) [nM]	IC50 [2] [nM]
COC(=O)[C@H](C)NP(=O)(OC[C@@H]1C=C[C@H](n2cc(C#CCOCCOCCOCCOCCOc3ccc(OC)cc3CCNC(=S)Nc3ccc(Br)cn3)c(=O)[nH]c2=O)O1)Oc1ccc(C)cc1 (stereo not given in full)	2900	11000	2300
COc1ccc(OCCOCCOCCOCCOCC#Cc2cn([C@H]3C=C[C@@H](CO)O3)c(=O)[nH]c2=O)c(CCNC(=S)Nc2ccc(Br)cn2)c1	3100	18000	1400
COc1ccc(OCCC#Cc2cn([C@H]3C=C[C@@H](CO)O3)c(=O)[nH]c2=O)c(CCNC(=S)Nc2ccc(Br)cn2)c1	250	17000	61
Cc1cn([C@H]2C=C[C@@H](CO)O2)c(=O)[nH]c1=O [STAVUDINE]	2300	> 100000	9600
COc1ccc(OCCOCCOCC#Cc2cn([C@H]3C=C[C@@H](CO)O3)c(=O)[nH]c2=O)c(CCNC(=S)Nc2ccc(Br)cn2)c1	1900	43000	850
COc1ccc(OCCOCC#Cc2cn([C@H]3C=C[C@@H](CO)O3)c(=O)[nH]c2=O)c(CCNC(=S)Nc2ccc(Br)cn2)c1	1300	38000	575
COc1ccc(OC)c(CCNC(=S)Nc2ccc(Br)cn2)c1		> 1000	38
